Test [1] can be described thus: Cytotoxicity against human Hep3B cells assessed as growth inhibition after 72 hrs by MTT assay. The class given is functional, cell-based, Hep 3B2. In general terms: Tetrazolium assays rely on reduction of a dye to a coloured formazan, in cell work by metabolically active cells.
In the next test the test system is DU-145. The test is described as follows: Cytotoxicity against human DU145 cells assessed as growth inhibition after 72 hrs by MTT assay. The class given is functional, cell-based. The settings on record: DU-145, 72 h. The method in brief:
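Seeded at 3000 cells/well and incubated with diluted compounds, with bexarotene and SAHA as positive controls, for 72 h. Final DMSO 0.1%. Remaining cells quantified with MTT dye per manufacturer instructions.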

The subject of a further test is HGC-27. Description: Cytotoxicity against human HGC27 cells assessed as growth inhibition after 72 hrs by MTT assay. In kind it is functional, cell-based. The note with it: HGC-27, 72 h.
Test [2] deals with KB. The test is described as follows: Cytotoxicity against human KB cells assessed as growth inhibition after 72 hrs by MTT assay. The class given is functional, cell-based. The method in brief:
(§1)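 Cells seeded at 3000 per well and exposed to diluted compounds, with bexarotene and SAHA as positive controls, for 48 h (drug-resistant cells) or 72 h (parental cells). Final DMSO 0.1%. Cell number determined by MTT dye per manufacturer instructions.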

A short description of test [3]: Cytotoxicity against human GBC-SD cells assessed as growth inhibition after 72 hrs by MTT assay. The class given is functional, cell-based.
The subject of test [4] is KB. The test is described as follows: Cytotoxicity against bexarotene-resistant human KB cells assessed as growth inhibition after 48 hrs by MTT assay. The class given is functional, cell-based. The method in brief:
as §1

For test [5], the target named is T1, Histone deacetylase (Homo sapiens) (UniProt Q13547+O15379+Q9UBN7+Q92769+Q9UQL6+Q8WUI4+Q9BY41+Q96DB2+P56524+Q9UKV0+Q969S8). Description: Inhibition of HDAC in human HL60 cells using Boc-Lys(Ac)-pNA as substrate incubated for 24 hrs prior to substrate addition measured after 90 mins by fluorescence assay. In kind it is cell-based. The settings on record: HL-60. The method in brief:
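HL60 cells exposed to a range of compound concentrations or SAHA for 24 h, then lysed and protein measured by BCA. Lysates incubated with Boc-Lys(Ac)-pNA (10 mM) in HDAC assay buffer for 90 min at 37 °C. Lysine Developer added and incubated 30 min at 37 °C before plate-reader readout. Mean ± SD of three determinations.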

For test [6], the target named is T1, Histone deacetylase (Homo sapiens). The test is described as follows: Inhibition of HDAC in human HL60 cells assessed as increase in acetylated H3 level after 48 hrs by Western blot analysis. The note with it: HL-60. In kind it is cell-based. The method in brief: (§2)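 About 1 × 10⁷ HL60 cells exposed to compound or SAHA for 48 h. Nuclear protein extracted, equal protein amounts resolved on 10–15% SDS–PAGE and blotted to PVDF. Probed for acetylated H3 and p21WAF1/CIP1, with histone H3 and β-actin as loading controls. ECL detection on X-ray film, densitometry relative to control.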
On the technique in general: A western blot detects proteins with antibodies after separation by electrophoresis.

Test [7] shares this target. The test is described as follows: Inhibition of HDAC in human HL60 cells assessed as increase in p21 WAF1/CIP1 level after 48 hrs by Western blot analysis. The class given is cell-based. The note with it: HL-60. The method in brief:
as §2

Test [8] concerns the target T2, Retinoic acid receptor RXR-alpha (Homo sapiens, UniProt P19793).
T2 sequence (P19793 whole entry): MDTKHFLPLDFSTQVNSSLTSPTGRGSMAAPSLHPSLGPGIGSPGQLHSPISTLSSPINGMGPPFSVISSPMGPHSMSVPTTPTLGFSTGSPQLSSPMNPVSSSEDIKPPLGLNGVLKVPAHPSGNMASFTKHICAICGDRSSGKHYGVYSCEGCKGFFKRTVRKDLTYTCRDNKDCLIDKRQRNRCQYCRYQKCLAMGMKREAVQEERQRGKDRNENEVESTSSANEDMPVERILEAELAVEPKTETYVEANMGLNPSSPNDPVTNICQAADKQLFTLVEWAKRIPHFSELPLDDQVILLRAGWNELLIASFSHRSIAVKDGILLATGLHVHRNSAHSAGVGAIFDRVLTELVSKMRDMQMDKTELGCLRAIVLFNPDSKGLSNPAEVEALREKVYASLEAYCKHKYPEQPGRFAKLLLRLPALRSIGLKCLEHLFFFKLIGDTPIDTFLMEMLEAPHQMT
The test is described as follows: Transactivation of human RXRalpha transfected in human 293 cells after 48 hrs by dual-luciferase reporter gene assay. In kind it is cell-based, HEK293.

A further test has as its system A549. Description: Cytotoxicity against human A549 cells assessed as growth inhibition after 72 hrs by MTT assay. The settings on record: A549, 72 h. In kind it is functional, cell-based.
A further test deals with A549/SAHA. The test is described as follows: cells. The note with it: Homo sapiens, 48 h.
Another test has as its target Histone deacetylase. Description: Inhibition of HDAC isolated from human HeLa cell nuclear extract after 30 mins by fluorescence assay. The class given is protein assay.

Usually IC50 stands for the concentration that inhibits the measured activity by half. Take `C=C(c1ccc(C(=O)O)cc1)c1cc2c(cc1C)C(C)(C)CCC2(C)C` [BEXAROTENE]: the IC50 in [1] came out at 192 µM; with DU-145, 61.6 µM; with HGC-27, 32.7 µM; with KB [2], 8.8 µM; in [3], 73.3 µM; in the test on KB [4] it was 46.3 µM.

Usually EC50 stands for the midpoint of the concentration-response curve. A lower EC50 goes with greater potency. In the case of `C=C(c1ccc(C(=O)NO)cc1)c1cc2c(cc1C)C(C)(C)CCC2(C)C`, the inhibition result in test [5], in test [6] and in test [7] was “Dose-dependent effect” throughout. Also, the IC50 in test [1] came out at 17.4 µM; in the test on DU-145, 14.1 µM; with HGC-27 it was 8.6 µM; with KB [2], 6.1 µM; in test [3], 24.1 µM; in the test on KB [4], 16.8 µM. Further, the IC50 in the test with A549 is 9.4 µM; with A549/SAHA it was 3.8 µM; on Histone deacetylase, 6.7 µM. The compound further had an EC50 in test [8] of 0.0195 µM.

Regarding `O=C(CCCCCCC(=O)Nc1ccccc1)NO` [VORINOSTAT], in the test on DU-145, the IC50 came to 27.2 µM.

Values taken from ChEMBL document CHEMBL2396643, “Discovery of a small molecular compound simultaneously targeting RXR and HADC: design, synthesis, molecular docking and bioassay” (Bioorg Med Chem Lett, 2013).
